Assay results from ChEMBL document CHEMBL5303300, “EUbOPEN Chemogenomics Library - Multiplex” (2023).
Where “and” joins values, the source holds several entries; their conditions need not be identical. Equal values may be shown once.

Columns and labels:
U2OS = assay: Multiplex assay against U2OS; format: toxicity, cell-based; conditions: human, number of replicates 2
Procedure, shortened: (§1)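 Tubulin, mitochondrial-mass and membrane-permeability phenotypes are per cents of healthy-nucleus cells. Cells were gated by CellPathfinder machine learning into Hoechst high-intensity objects or normal cells, normal cells into healthy, pyknosed or fragmented nuclei, and pyknosed cells into mitotic or apoptotic. Before that, live cells stained at seeding with Hoechst33342, BioTracker Green Microtubule Cytoskeleton Dye, MitoTracker Red and Annexin V Alexa Fluor 680 were imaged on a CQ1 microscope at 37°C and 5% CO2 after compound addition.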

HEK-293T = assay: Multiplex assay against HEK293T; format: toxicity, cell-based; conditions: human, number of replicates 2; procedure, shortened: as §1
[1] = 12 h, 1 µM, compound concentration 1 uM
[2] = 12 h, 10 µM, compound concentration 10 uM
[3] = 24 h, 1 µM, compound concentration 1 uM
[4] = 24 h, 10 µM, compound concentration 10 uM
[5] = 48 h, 1 µM, compound concentration 1 uM
[6] = 48 h, 10 µM, compound concentration 10 uM

CC(C)(C)c1cnc(CSc2cnc(NC(=O)C3CCN(CC(=O)NCCOCCOCCOCCNc4cccc5c4C(=O)N(C4CCC(=O)NC4=O)C5=O)CC3)s2)o1 (stereo not drawn)
Population Apoptotic (%) (U2OS; [1]): 40% and 96%
Population Fragmented Nuclei (%) (U2OS; [1]): 10% and 3%
Population Healthy Nuclei (%) (U2OS; [1]): 82% and 88%
Population Hoechst High Intensity Objects (%) (U2OS; [1]): 0%
Population Membrane Permeable-Phenotype (%) (U2OS; [1]): 1%
Population Mitochondria Different-Phenotype (%) (U2OS; [1]): 0% and 3%
Population Normal (%) (U2OS; [1]): 100%
Population Pyknosed Nuclei (%) (U2OS; [1]): 6% and 7%
Population Tubulin-Different-Phenotype (%) (U2OS; [1]): 58% and 74%
Population Apoptotic (%) (U2OS; [2]): 50% and 80%
Population Healthy Nuclei (%) (U2OS; [2]): 47% and 59%
Population Hoechst High Intensity Objects (%) (U2OS; [2]): 1% and 0%
Population Membrane Permeable-Phenotype (%) (U2OS; [2]): 14% and 17%
Population Mitochondria Different-Phenotype (%) (U2OS; [2]): 17% and 31%
Population Mitotic Cells (%) (U2OS; [2]): 50% and 19%
Population Normal (%) (U2OS; [2]): 98% and 100%
Population Pyknosed Nuclei (%) (U2OS; [2]): 23% and 32%
Population Tubulin-Different-Phenotype (%) (U2OS; [2]): 82% and 77%
Total Cell Count (U2OS; [2]): 60 and 161
Population Apoptotic (%) (U2OS; [3]): 66% and 72%
Population Fragmented Nuclei (%) (U2OS; [3]): 6% and 3%
Population Healthy Nuclei (%) (U2OS; [3]): 87%
Population Hoechst High Intensity Objects (%) (U2OS; [3]): 0%
Population Membrane Permeable-Phenotype (%) (U2OS; [3]): 1%
Population Mitochondria Different-Phenotype (%) (U2OS; [3]): 1%
Population Mitotic Cells (%) (U2OS; [3]): 33% and 27%
Population Normal (%) (U2OS; [3]): 100% and 99%
Population Pyknosed Nuclei (%) (U2OS; [3]): 6% and 9%
Population Tubulin-Different-Phenotype (%) (U2OS; [3]): 56% and 71%
Population Apoptotic (%) (U2OS; [4]): 65% and 93%
Population Fragmented Nuclei (%) (U2OS; [4]): 17% and 11%
Population Healthy Nuclei (%) (U2OS; [4]): 31% and 25%
Population Hoechst High Intensity Objects (%) (U2OS; [4]): 1% and 0%
Population Membrane Permeable-Phenotype (%) (U2OS; [4]): 12% and 14%
Population Normal (%) (U2OS; [4]): 98% and 99%
Population Pyknosed Nuclei (%) (U2OS; [4]): 50% and 63%
Population Tubulin-Different-Phenotype (%) (U2OS; [4]): 81% and 57%
Total Cell Count (U2OS; [4]): 52 and 141
Population Fragmented Nuclei (%) (U2OS; [5]): 4%
Population Healthy Nuclei (%) (U2OS; [5]): 85% and 86%
Population Hoechst High Intensity Objects (%) (U2OS; [5]): 0%
Population Membrane Permeable-Phenotype (%) (U2OS; [5]): 2% and 1%
Population Mitochondria Different-Phenotype (%) (U2OS; [5]): 0% and 1%
Population Normal (%) (U2OS; [5]): 99% and 100%
Population Pyknosed Nuclei (%) (U2OS; [5]): 9%
Population Tubulin-Different-Phenotype (%) (U2OS; [5]): 57% and 77%
Population Apoptotic (%) (U2OS; [6]): 96% and 86%
Population Fragmented Nuclei (%) (U2OS; [6]): 9% and 19%
Population Healthy Nuclei (%) (U2OS; [6]): 11% and 19%
Population Hoechst High Intensity Objects (%) (U2OS; [6]): 2%
Population Membrane Permeable-Phenotype (%) (U2OS; [6]): 56% and 22%
Population Mitochondria Different-Phenotype (%) (U2OS; [6]): 62% and 22%
Population Mitotic Cells (%) (U2OS; [6]): 3% and 13%
Population Normal (%) (U2OS; [6]): 97%
Population Pyknosed Nuclei (%) (U2OS; [6]): 78% and 61%
Population Tubulin-Different-Phenotype (%) (U2OS; [6]): 75% and 100%
Total Cell Count (U2OS; [6]): 141 and 48
Population Apoptotic (%) (HEK-293T; [1]): 65% and 77%
Population Fragmented Nuclei (%) (HEK-293T; [1]): 5% and 4%
Population Healthy Nuclei (%) (HEK-293T; [1]): 75%
Population Hoechst High Intensity Objects (%) (HEK-293T; [1]): 15%
Population Membrane Permeable-Phenotype (%) (HEK-293T; [1]): 4% and 1%
Population Mitochondria Different-Phenotype (%) (HEK-293T; [1]): 42% and 53%
Population Mitotic Cells (%) (HEK-293T; [1]): 34% and 22%
Population Normal (%) (HEK-293T; [1]): 84%
Population Pyknosed Nuclei (%) (HEK-293T; [1]): 18% and 20%
Population Tubulin-Different-Phenotype (%) (HEK-293T; [1]): 74% and 82%
Total Cell Count (HEK-293T; [1]): 329 and 381
Population Apoptotic (%) (HEK-293T; [2]): 78% and 82%
Population Fragmented Nuclei (%) (HEK-293T; [2]): 6% and 3%
Population Healthy Nuclei (%) (HEK-293T; [2]): 75% and 73%
Population Hoechst High Intensity Objects (%) (HEK-293T; [2]): 27% and 26%
Population Membrane Permeable-Phenotype (%) (HEK-293T; [2]): 7%
Population Mitochondria Different-Phenotype (%) (HEK-293T; [2]): 65% and 75%
Population Mitotic Cells (%) (HEK-293T; [2]): 21% and 17%
Population Normal (%) (HEK-293T; [2]): 72% and 73%
Population Pyknosed Nuclei (%) (HEK-293T; [2]): 18% and 22%
Population Tubulin-Different-Phenotype (%) (HEK-293T; [2]): 70% and 63%
Total Cell Count (HEK-293T; [2]): 285 and 270
Population Apoptotic (%) (HEK-293T; [3]): 76% and 75%
Population Fragmented Nuclei (%) (HEK-293T; [3]): 5%
Population Healthy Nuclei (%) (HEK-293T; [3]): 80% and 74%
Population Hoechst High Intensity Objects (%) (HEK-293T; [3]): 17% and 20%
Population Membrane Permeable-Phenotype (%) (HEK-293T; [3]): 2% and 1%
Population Mitochondria Different-Phenotype (%) (HEK-293T; [3]): 49% and 52%
Population Mitotic Cells (%) (HEK-293T; [3]): 23% and 25%
Population Normal (%) (HEK-293T; [3]): 82% and 80%
Population Pyknosed Nuclei (%) (HEK-293T; [3]): 14% and 20%
Population Tubulin-Different-Phenotype (%) (HEK-293T; [3]): 69% and 74%
Total Cell Count (HEK-293T; [3]): 332 and 395
Population Apoptotic (%) (HEK-293T; [4]): 77% and 75%
Population Fragmented Nuclei (%) (HEK-293T; [4]): 9% and 3%
Population Healthy Nuclei (%) (HEK-293T; [4]): 65% and 68%
